Measured values: ChEMBL document CHEMBL2034865, “Cytotoxic alkaloids from Fusarium incarnatum associated with the mangrove tree Aegiceras corniculatum” (2012)

How the values were obtained:
Format in all cases: functional
HUVEC = test: Antiproliferative activity against HUVEC cells; settings: Homo sapiens
Summary of the method: (§1)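 HUVEC and K562 (DSM ACC 10) cells were exposed to compounds and growth was scored against untreated controls. The readout is GI50, the concentration that cuts growth of treated cells to half that of untreated cells.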

HeLa = test: Cytotoxicity against human HeLa cells
Summary of the method: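 HeLa cervix carcinoma cells (DSM ACC 57) were treated with compounds. The readout is CC50, the concentration that kills 50% of treated cells.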

K562 = test: Antiproliferative activity against human K562 cells; summary of the method: as §1

| Structure (SMILES) | GI50 (K562) [µM] | GI50 (HUVEC) [µM] | CC50 (HeLa) [µM] |
| --- | --- | --- | --- |
| CC1=CC(=O)/C(=C(\C)NCCc2ccc(O)cc2)C(=O)O1 [FUSAMINE] | 37.6 | 37.3 | 23.3 |
| O=C(CO)c1cccn1CCc1ccc(O)cc1 [FUSARINE] | > 200 | > 200 | > 200 |
| C/C=C(\C)C(=O)NCC(C)C | > 300 | > 300 | > 300 |
| CC(=O)N1CCc2c([nH]c3ccccc23)C1 | 33.3 | 41.1 | 23.8 |

The next compounds have a lower GI50 (K562) than those just listed; values first:

| GI50 (K562) [µM] | Structure (SMILES) | GI50 (HUVEC) [µM] | CC50 (HeLa) [µM] |
| --- | --- | --- | --- |
| 9 | CC1=CC(=O)/C(=C(\C)N)C(=O)O1 | 68.2 | 104 |
| 0.17 | Cc1ccc(NC(=O)c2ccc(CN3CCN(C)CC3)cc2)cc1Nc1nccc(-c2cccnc2)n1 [IMATINIB] | 18.5 | 65.8 |
